Test results as given in ChEMBL document CHEMBL1275278, “Synthesis and pharmacological evaluation of clubbed isopropylthiazole derived triazolothiadiazoles, triazolothiadiazines and mannich bases as potential antimicrobial and antitubercular agents” (Eur J Med Chem, 2010).
Converted amounts (≈) assume the structure as drawn.

Key:
Type in all cases: functional
[1] = system: Pseudomonas aeruginosa; experiment: Antibacterial activity against Pseudomonas aeruginosa ATCC 10145 after 24 hrs by broth microdilution method; conditions: ATCC 10145, 24 h
Summary of the method: (§1)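 Broth dilution in Mueller-Hinton broth. Tubes inoculated at 10⁵ cfu/mL and incubated 37 °C for 24 h. MIC taken as lowest concentration completely inhibiting growth. Media and media-plus-DMSO growth controls; ciprofloxacin and norfloxacin as reference standards.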

[2] = system: Aspergillus niger; experiment: Antifungal activity against Aspergillus niger ATCC 6275 after 24 hrs by broth microdilution method; conditions: ATCC 6275, 24 h
[3] = system: Escherichia coli; experiment: Antibacterial activity against Escherichia coli ATCC 10536 after 24 hrs by broth microdilution method; conditions: ATCC 10536, 24 h; summary of the method: as §1
[4] = system: Saccharomyces cerevisiae; experiment: Antifungal activity against Saccharomyces cerevisiae ATCC 9763 after 24 hrs by broth microdilution method; conditions: ATCC 9763, 24 h
[5] = system: Bacillus subtilis; experiment: Antibacterial activity against Bacillus subtilis ATCC 60511 after 24 hrs by broth microdilution method; conditions: ATCC 60511, 24 h; summary of the method: as §1
[6] = system: Klebsiella pneumoniae; experiment: Antibacterial activity against Klebsiella pneumoniae ATCC 10031 after 24 hrs by broth microdilution method; conditions: ATCC 10031, 24 h; summary of the method: as §1
[7] = system: Staphylococcus aureus; experiment: Antibacterial activity against Staphylococcus aureus ATCC 11632 after 24 hrs by broth microdilution method; conditions: ATCC 11632, 24 h; summary of the method: as §1
[8] = system: Enterococcus faecalis; experiment: Antibacterial activity against Streptococcus faecalis ATCC 14506 after 24 hrs by broth microdilution method; conditions: ATCC 14506, 24 h; summary of the method: as §1
[9] = system: Candida tropicalis; experiment: Antifungal activity against Candida tropicalis ATCC 1369 after 24 hrs by broth microdilution method; conditions: ATCC 1369, 24 h
[10] = system: Mycobacterium tuberculosis; experiment: Antimycobacterial activity against Mycobacterium tuberculosis H37Rv after 21 days by broth dilution assay; conditions: 504 h
Summary of the method: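 Frozen culture in Middlebrook 7H9 broth with 10% albumin-dextrose-catalase and 0.2% glycerol, thawed and diluted in broth to 10⁵ cfu/mL. Compounds dissolved in DMSO, twofold diluted in broth; final DMSO 1.3%. Tubes inoculated, incubated at 37 °C. Growth compared visually against drug-free and drug- and inoculum-free controls and isoniazid. MIC = lowest concentration inhibiting ≥99% of the starting bacterial population.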

| SMILES | MIC [1] | MIC [2] | MIC [3] | MIC [4] | MIC [5] | MIC [6] | MIC [7] | MIC [8] | MIC [9] | MIC [10] |
| --- | --- | --- | --- | --- | --- | --- | --- | --- | --- | --- |
| CC(C)c1csc(-c2nnc3sc(S)nn23)n1 | 31.2 µg/mL (≈ 110 µM) | 16 µg/mL (≈ 56.5 µM) | 62.5 µg/mL (≈ 221 µM) | 16 µg/mL (≈ 56.5 µM) | 16 µg/mL (≈ 56.5 µM) | 31.2 µg/mL (≈ 110 µM) | 125 µg/mL (≈ 441 µM) | 31.2 µg/mL (≈ 110 µM) | 8 µg/mL (≈ 28.2 µM) | 31.2 µg/mL (≈ 110 µM) |
| Cc1nn2c(-c3nc(C(C)C)cs3)nnc2s1 | 62.5 µg/mL (≈ 236 µM) | 31.2 µg/mL (≈ 118 µM) | 125 µg/mL (≈ 471 µM) | 62.5 µg/mL (≈ 236 µM) | 31.2 µg/mL (≈ 118 µM) | 16 µg/mL (≈ 60.3 µM) | 62.5 µg/mL (≈ 236 µM) | 31.2 µg/mL (≈ 118 µM) | 31.2 µg/mL (≈ 118 µM) | 31.2 µg/mL (≈ 118 µM) |
| COc1cc(C2Nn3c(nnc3-c3nc(C(C)C)cs3)S2)cc(OC)c1OC (centres undefined) | 31.2 µg/mL (≈ 74.5 µM) | 31.2 µg/mL (≈ 74.5 µM) | 125 µg/mL (≈ 298 µM) | 16 µg/mL (≈ 38.1 µM) | 31.2 µg/mL (≈ 74.5 µM) | 62.5 µg/mL (≈ 149 µM) | 31.2 µg/mL (≈ 74.5 µM) | 31.2 µg/mL (≈ 74.5 µM) | 16 µg/mL (≈ 38.1 µM) | 62.5 µg/mL (≈ 149 µM) |
| CC(C)c1csc(-c2nnc3n2NC(c2ccc(O)cc2)S3)n1 (centres undefined) | 62.5 µg/mL (≈ 181 µM) | 125 µg/mL (≈ 362 µM) | 62.5 µg/mL (≈ 181 µM) | 62.5 µg/mL (≈ 181 µM) | 31.2 µg/mL (≈ 90.5 µM) | 62.5 µg/mL (≈ 181 µM) | 62.5 µg/mL (≈ 181 µM) | 62.5 µg/mL (≈ 181 µM) | 125 µg/mL (≈ 362 µM) | 125 µg/mL (≈ 362 µM) |
| CC(C)c1csc(-c2nnc3n2NC(c2ccc([N+](=O)[O-])cc2)S3)n1 (centres undefined) | 125 µg/mL (≈ 334 µM) | 8 µg/mL (≈ 21.4 µM) | 62.5 µg/mL (≈ 167 µM) | 16 µg/mL (≈ 42.7 µM) | 62.5 µg/mL (≈ 167 µM) | 31.2 µg/mL (≈ 83.5 µM) | 125 µg/mL (≈ 334 µM) | 125 µg/mL (≈ 334 µM) | 8 µg/mL (≈ 21.4 µM) | 62.5 µg/mL (≈ 167 µM) |
| CC(C)c1csc(-c2n[nH]c(=S)n2NC(=O)c2ccccc2)n1 | 16 µg/mL (≈ 46.3 µM) | 16 µg/mL (≈ 46.3 µM) | 31.2 µg/mL (≈ 90.5 µM) | 62.5 µg/mL (≈ 181 µM) | 31.2 µg/mL (≈ 90.5 µM) | 125 µg/mL (≈ 362 µM) | 16 µg/mL (≈ 46.3 µM) | 31.2 µg/mL (≈ 90.5 µM) | 31.2 µg/mL (≈ 90.5 µM) | 16 µg/mL (≈ 46.3 µM) |
| Cc1ccc(C(=O)Nn2c(-c3nc(C(C)C)cs3)n[nH]c2=S)cc1 | 125 µg/mL (≈ 348 µM) | 62.5 µg/mL (≈ 174 µM) | 62.5 µg/mL (≈ 174 µM) | 62.5 µg/mL (≈ 174 µM) | 62.5 µg/mL (≈ 174 µM) | 62.5 µg/mL (≈ 174 µM) | 62.5 µg/mL (≈ 174 µM) | 125 µg/mL (≈ 348 µM) | 125 µg/mL (≈ 348 µM) | 31.2 µg/mL (≈ 86.9 µM) |
| CC(C)c1csc(-c2n[nH]c(=S)n2NC(=O)c2ccc(O)cc2)n1 | 31.2 µg/mL (≈ 86.5 µM) | 125 µg/mL (≈ 346 µM) | 31.2 µg/mL (≈ 86.5 µM) | 31.2 µg/mL (≈ 86.5 µM) | 31.2 µg/mL (≈ 86.5 µM) | 31.2 µg/mL (≈ 86.5 µM) | 125 µg/mL (≈ 346 µM) | 62.5 µg/mL (≈ 173 µM) | 125 µg/mL (≈ 346 µM) | 62.5 µg/mL (≈ 173 µM) |
| COc1ccc(/C=N/n2c(-c3nc(C(C)C)cs3)nn(CN3CCN(C)CC3)c2=S)cc1 | 16 µg/mL (≈ 33.9 µM) | 31.2 µg/mL (≈ 66.3 µM) | 31.2 µg/mL (≈ 66.3 µM) | 16 µg/mL (≈ 33.9 µM) | 8 µg/mL (≈ 17 µM) | 31.2 µg/mL (≈ 66.3 µM) | 31.2 µg/mL (≈ 66.3 µM) | 16 µg/mL (≈ 33.9 µM) | 31.2 µg/mL (≈ 66.3 µM) | 16 µg/mL (≈ 33.9 µM) |
| COc1ccc(/C=N/n2c(-c3nc(C(C)C)cs3)nn(CN3CCOCC3)c2=S)cc1 | 16 µg/mL (≈ 34.9 µM) | 16 µg/mL (≈ 34.9 µM) | 125 µg/mL (≈ 273 µM) | 62.5 µg/mL (≈ 136 µM) | 125 µg/mL (≈ 273 µM) | 31.2 µg/mL (≈ 68.1 µM) | 125 µg/mL (≈ 273 µM) | 62.5 µg/mL (≈ 136 µM) | 31.2 µg/mL (≈ 68.1 µM) |  |
| CC(C)c1csc(-c2nn(CN3CCOCC3)c(=S)n2/N=C/c2ccc(N(C)C)cc2)n1 | 31.2 µg/mL (≈ 66.3 µM) | 16 µg/mL (≈ 33.9 µM) | 31.2 µg/mL (≈ 66.3 µM) | 62.5 µg/mL (≈ 133 µM) | 16 µg/mL (≈ 33.9 µM) | 31.2 µg/mL (≈ 66.3 µM) | 16 µg/mL (≈ 33.9 µM) | 31.2 µg/mL (≈ 66.3 µM) | 31.2 µg/mL (≈ 66.3 µM) | 16 µg/mL (≈ 33.9 µM) |
| CC(C)c1csc(-c2nn(CN3CCN(C)CC3)c(=S)o2)n1 | 16 µg/mL (≈ 47.1 µM) | 16 µg/mL (≈ 47.1 µM) | 31.2 µg/mL (≈ 92 µM) | 62.5 µg/mL (≈ 184 µM) | 31.2 µg/mL (≈ 92 µM) | 16 µg/mL (≈ 47.1 µM) | 62.5 µg/mL (≈ 184 µM) | 31.2 µg/mL (≈ 92 µM) | 31.2 µg/mL (≈ 92 µM) | 16 µg/mL (≈ 47.1 µM) |
| CC(C)c1csc(-c2nn(CN3CCOCC3)c(=S)o2)n1 | 16 µg/mL (≈ 49 µM) | 62.5 µg/mL (≈ 191 µM) | 31.2 µg/mL (≈ 95.7 µM) | 31.2 µg/mL (≈ 95.7 µM) | 16 µg/mL (≈ 49 µM) | 31.2 µg/mL (≈ 95.7 µM) | 31.2 µg/mL (≈ 95.7 µM) | 16 µg/mL (≈ 49 µM) | 31.2 µg/mL (≈ 95.7 µM) | 31.2 µg/mL (≈ 95.7 µM) |
